The other results are listed elsewhere or left out. Activity calls are given as the source filed them. Cut-off read from the data, not from the text of the source, unless noted: active = inhibition above about 40%; inactive = the rest.

In assay [1] the target is PEG-3 (UniProt Q6IN02). The assay is described as follows: inhibition of PEG-3 promoter-driven reporter – cell-based, HeLa, luciferase, CREF/GAPDH counter-screen panel, dose response (AID 624167). To be noted: CREF/GAPDH counter-screens; HeLa PEG-Prom luciferase reporter, overnight, run 1, dose range 1, at 100 µM (top of the series) unless noted. A general note: The purpose of a counterscreen is to sort out artefacts and off-target activity.
Sequence of PEG-3 (Q6IN02 whole entry, looked up): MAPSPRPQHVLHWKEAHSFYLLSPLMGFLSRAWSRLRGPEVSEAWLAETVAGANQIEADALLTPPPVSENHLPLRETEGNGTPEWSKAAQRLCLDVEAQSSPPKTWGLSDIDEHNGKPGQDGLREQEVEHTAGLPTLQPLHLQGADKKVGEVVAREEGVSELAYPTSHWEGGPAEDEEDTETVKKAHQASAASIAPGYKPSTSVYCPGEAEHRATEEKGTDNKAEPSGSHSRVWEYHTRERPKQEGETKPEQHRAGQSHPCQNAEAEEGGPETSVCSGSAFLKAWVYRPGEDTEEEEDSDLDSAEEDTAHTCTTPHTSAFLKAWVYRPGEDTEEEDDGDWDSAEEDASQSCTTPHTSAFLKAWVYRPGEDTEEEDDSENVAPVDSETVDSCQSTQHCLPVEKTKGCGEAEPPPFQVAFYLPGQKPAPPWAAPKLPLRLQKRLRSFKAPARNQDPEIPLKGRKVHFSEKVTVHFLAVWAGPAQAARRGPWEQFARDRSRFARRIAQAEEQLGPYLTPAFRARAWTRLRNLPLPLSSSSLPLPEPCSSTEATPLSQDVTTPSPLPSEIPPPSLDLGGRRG

Assay [2] concerns the target PEG-3 (UniProt Q6IN02). The assay is described as above. To be noted: CREF/GAPDH counter-screens; HeLa PEG-Prom luciferase reporter, overnight, run 2, dose range 1, at 100 µM (top of the series) unless noted.
The nature of assay [3]: NF-kB reporter suppression in CF airway cells – cell-based, GFP fluorescence, single concentration, confirmation (AID 602472).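 Note: stimulus PAF is a Pseudomonas aeruginosa filtrate and not platelet activating factor; plate controls were DMSO wells with stimulus for no effect and unstimulated DMSO wells for full effect.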 The following applies: KKLEB CF airway cells, PAF-induced NF-kB-GFP fluorescence, overnight; at 5 µM; stronger effect = higher value. The method in brief: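 Test system: KKLEB NFkB-GFP reporter cells | Buffer or medium: Medium with 2% FBS for cells, serum-free medium for stimulus | Probe or stimulus: Pseudomonas aeruginosa filtrate (PAF) as NFkB-activating stimulus | Doses: 5 µM single dose | Incubation: 2 h pretreatment, overnight stimulation | Measured by: GFP fluorescence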

Assay [4] is described as follows: HIF-2a driven luciferase blockers, single dose – luminescence, 786-0 RCC cells, confirmation (AID 651580;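 active = mean inhibition across four replicates of at least 40 percent at the single tested concentration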). The following applies: HIF-2a luciferase reporter luminescence, overnight, at 18.8 µM, stronger effect = higher value. A general note: A reporter such as luciferase makes a cellular process visible.
A short description of assay [5]: HIF-1a luciferase reporter signal reduction – MiaPaCa-2 cells, single concentration, counter-screen for HIF-2a inhibitor project, confirmation (AID 651589;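 active = mean inhibition of the reporter signal across four replicates at the single tested dose of 50% or more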). The following applies: MiaPaCa-2 HIF-1a luciferase reporter, desferoxamine, overnight; at 18.8 µM; stronger effect = higher value.

Broadly, the inhibition is the change of the read-out against control, counted positive when it falls. For the compound `COc1ccccc1CN(C)C(=O)c1cc(-c2cccs2)nc2ccccc12`, the inhibition in the assay with PEG-3 [1] was determined as 99%; with PEG-3 [2], 98.8%.

For `CN(C)c1ccc(N=Nc2nc3ccccc3n2C)cc1`, the inhibition stood at 98.1% with PEG-3 [1] and 98.9% with PEG-3 [2].

In the case of `COc1ccc2c(c1OC)C(=O)N1c3ccccc3C(=O)N(c3ccccc3F)C21` (configuration not stated), the inhibition in the assay with PEG-3 [1] is 62.8%; in the assay with PEG-3 [2], 68.7%.

As to `O=C(CN1CCN(Cc2ccccc2Cl)CC1)N=Nc1c(O)[nH]c2ccccc12`, the results for the inhibition with PEG-3 [1] and in the assay with PEG-3 [2] were 94.2% and 90.4%, respectively.

Consider `CC(C)(C)c1ccc(CN2N=Nc3ccccc3S2(=O)=O)cc1`, for which the figures for the inhibition in the assay with PEG-3 [1] and with PEG-3 [2] were 98.8% and 100%, respectively.

Turning to `COc1cc(C(=O)/C=C/c2cccnc2)c([N+](=O)[O-])cc1OC`, the inhibition with PEG-3 [1] was 102%; in the assay with PEG-3 [2] it was 99.8%.

`O=C(Nc1ccc(-c2nc3ccccc3o2)cc1)c1ccc(N2CCOCC2)c([N+](=O)[O-])c1`: the results for the inhibition in the assay with PEG-3 [1] and with PEG-3 [2] were 17.1% and 37.6%, respectively.

For `CN(C)CC1CCC/C(=C/c2ccc(Cl)cc2)C1=O` (configuration not stated), the values for the inhibition with PEG-3 [1] and with PEG-3 [2] were 102% and 98.7%, respectively.

Regarding `CCCCNc1nc(=S)n(-c2ccccc2)c(C)c1C(C)=O`, the values for the inhibition with PEG-3 [1] and with PEG-3 [2] were 98% and 98.8%, respectively.

As to `O=C1C(Cl)=C(Nc2ccc(O)cc2)C(=O)c2ccccc21`, the inhibition in the assay with PEG-3 [1] was 102%; in the assay with PEG-3 [2], 101%.

On to `Cc1ccc(S(=O)(=O)N2CCCCC2)cc1C(=O)N(C)CC(=O)Nc1ccc(Cl)c(C(F)(F)F)c1`, for which the inhibition with PEG-3 [1] is 74.6%; in the assay with PEG-3 [2] it was 60.6%.

In the case of `COc1ccc(C2c3c(ncn(CCCN4CCOCC4)c3=N)Oc3ccc4ccccc4c32)cc1OC` (configuration not stated), the inhibition was found to be 102% in the assay with PEG-3 [1] and 100% with PEG-3 [2].

`COc1ccc(C2c3ccc4ccccc4c3Oc3ncn(CCO)c(=N)c32)cc1OC` (configuration not stated): the inhibition stood at 99.1% with PEG-3 [1] and 101% with PEG-3 [2].

As to `NCCc1c(-c2ccccc2)n(-c2ccccc2)c2ccccc12`, the results for the inhibition with PEG-3 [1] and with PEG-3 [2] were 97.5% and 102%, respectively.

Consider `CCOC(=O)c1ccc(NC(=O)C2CCCN(S(=O)(=O)c3ccc(F)cc3)C2)cc1` (configuration not stated), for which the inhibition was determined as 97.3% with PEG-3 [1] and 100% with PEG-3 [2].

Take `COc1cccc(CN(C)C(=O)c2cc(-c3cccs3)nc3ccccc23)c1`: the values for the inhibition with PEG-3 [1] and with PEG-3 [2] were 84% and 101%, respectively.

`COc1ccc(C)cc1Nc1n[n+](-c2ccccc2)c(-c2ccc(N(C)C)cc2)s1`: the inhibition in the assay with PEG-3 [1] turned out to be 97.2%; in the assay with PEG-3 [2] it was 100%.

`COc1cccc(C(=O)O/N=C(\N)c2ccccn2)c1`: the inhibition is 102% with PEG-3 [1] and 95.8% in the assay with PEG-3 [2].

In the case of `N#Cc1c(N)nc(SCc2ccncc2)c(C#N)c1-c1cccs1`, the figures for the inhibition with PEG-3 [1] and with PEG-3 [2] were 94.6% and 99.2%, respectively.

Take `Cc1nc(N2CCN(c3ccccn3)CC2)c2c(C)c(C(=O)Nc3ccccc3F)sc2n1`: the inhibition with PEG-3 [1] came out at 53.1%; in the assay with PEG-3 [2], 34.9%.

Consider `CCOc1cccc2sc(N(CCCN(C)C)C(=O)c3ccc(S(=O)(=O)N(CC)Cc4ccccc4)cc3)nc12`, for which the inhibition was found to be 102% with PEG-3 [1] and 101% with PEG-3 [2].

Regarding `COc1ccc(CC(N)c2csc(Nc3cccc(OC)n3)n2)cc1` (configuration not stated), the inhibition is 98.9% with PEG-3 [1] and 100% with PEG-3 [2].

As for `Cc1ccc(F)cc1-c1cc2nc(NCCCN(C)C)n(C)c(=O)c2s1`, the inhibition with PEG-3 [1] was 101%; in the assay with PEG-3 [2], 99.2%.

In the case of `CCc1ccc(NC(=O)CSc2nc3ccccc3c(=O)n2CCCN2CCC(C)CC2)cc1`, the inhibition with PEG-3 [1] was determined as 99.2%; with PEG-3 [2] it was 101%.

For `COc1ccc(N(Cc2cc3cc(OC)ccc3[nH]c2=O)S(=O)(=O)c2ccc(NC(C)=O)cc2)cc1`, the inhibition with PEG-3 [1] and with PEG-3 [2] was 89.7% each time.

For the compound `CCN1CCN(Cc2c(O)ccc3c2O/C(=C\C=C\c2ccccc2)C3=O)CC1`, the inhibition was found to be 99.1% in the assay with PEG-3 [1] and 101% with PEG-3 [2].

For the compound `CN(C)CCCN(C(=O)c1ccc(S(=O)(=O)N(C)Cc2ccccc2)cc1)c1nc2cc3c(cc2s1)OCO3`, the inhibition with PEG-3 [1] is 100%; with PEG-3 [2], 99.3%.

Turning to `CCN(c1ccccc1)S(=O)(=O)c1ccc(C(=O)N(CCCN(C)C)c2nc3cc4c(cc3s2)OCO4)cc1`, the inhibition with PEG-3 [1] was found to be 97.6%; with PEG-3 [2], 99%.

Regarding `NCCCNc1nc(N)c([N+](=O)[O-])c(NC2CCCCC2)n1`, the inhibition came out at 96% in the assay with PEG-3 [1] and 102% with PEG-3 [2].

Take `CCCCCCC=C1CCC(CN2CCCC2)C1=O` (configuration not stated): the results for the inhibition with PEG-3 [1] and with PEG-3 [2] were 98.4% and 101%, respectively.

Regarding `CCOC(=O)c1cccc(Nc2nc(-c3cccnc3)nc3ccccc23)c1`, the inhibition with PEG-3 [1] was found to be 98.9%; with PEG-3 [2], 101%.

As to `Cc1c(C#N)c(N)nc2c3c(sc12)NC(=O)CC3c1ccc(Cl)cc1` (configuration not stated), the inhibition with PEG-3 [1] was determined as 98.7%; in the assay with PEG-3 [2] it was 100%.

On to `CCOC(=O)C(=Cc1ccccc1)C(=O)c1ccccc1`, for which the inhibition in assay [3] is -122% (inactive); in assay [4] it was 97.2% (active); in assay [5] it was 108% (active).

As for `COc1ccc(OC)c(-c2cc(C(=O)N3CCN(c4ncccn4)CC3)c3ccccc3n2)c1`, the inhibition came to 54.9% with PEG-3 [1] and 59.3% in the assay with PEG-3 [2].

In the case of `CCN(C(=O)CSc1nc2n[nH]c(C)c2c(=N)n1-c1ccc(Cl)c(C)c1)c1cccc(C)c1`, the inhibition in the assay with PEG-3 [1] was found to be 70.5%; in the assay with PEG-3 [2], 78%.

As to `N=c1n(CCN2CCCC2)c2ccccc2n1CC(O)c1ccc(Cl)c(Cl)c1` (configuration not stated), the inhibition is 99.3% in the assay with PEG-3 [1] and 101% with PEG-3 [2].

Consider `COc1cc(-c2cc(C(=O)Nc3cc(S(=O)(=O)N4CCOCC4)ccc3C)c3ccccc3n2)cc(OC)c1OC`, for which the inhibition was determined as 55.1% in the assay with PEG-3 [1] and 61.8% with PEG-3 [2].

In the case of `O=c1c2c3c(sc2nc(N2CCNCC2)n1CCc1ccccc1)CCCCC3`, the inhibition was found to be 102% with PEG-3 [1] and 101% with PEG-3 [2].

For the origin of these results see PubChem BioAssay.
